Assay outcomes deposited in PubChem BioAssay by several laboratories.
Beta apoptosis – blocks beta cell apoptosis | protection from apoptosis, % (no concentration beside the values) | AID 435005 | INS-1E cytokine-induced death, ATP luminescence, 48 h; percent of positive-control rescue, neutral wells zero | 300,000 compounds, 0.8% hits;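 active = Every replicate reaches about 75%, or at least half do and their mean reaches it too, limit read from the data; inconclusive = At least half of replicates reach the limit but their mean does not; inactive = Under half of replicates reach the limit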;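 note: 0% = cytokine-treated negative control wells and 100% = positive control rescue; higher means more ATP so stronger rescue from cytokine killing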
CHOP inh – CHOP inhibition in unfolded protein response. 220,000 compounds, 3.8% hits. inhibition, % at 10 µM. CHO-K1 CHOP-promoter luciferase, tunicamycin-induced, 15-18 h;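 active = compounds that reduced the stress-induced luciferase reporter signal by more than about 70% of percent inhibition, limit read from the data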;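 note: 0% = tunicamycin plus vehicle and 100% = wells without tunicamycin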
PREPL inhibitor – human PREPL enzyme inhibition. Q4J6C6. recombinant PREPL, fluorescence polarization activity-based probe. AID 2751. inhibition, % at 5.96 µM. 320,000 compounds, 0.68% hits; in the data active = inhibition above about 43%;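 note: 0% = enzyme with DMSO and 100% = wells lacking enzyme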
Target sequence (Q4J6C6 whole entry, looked up): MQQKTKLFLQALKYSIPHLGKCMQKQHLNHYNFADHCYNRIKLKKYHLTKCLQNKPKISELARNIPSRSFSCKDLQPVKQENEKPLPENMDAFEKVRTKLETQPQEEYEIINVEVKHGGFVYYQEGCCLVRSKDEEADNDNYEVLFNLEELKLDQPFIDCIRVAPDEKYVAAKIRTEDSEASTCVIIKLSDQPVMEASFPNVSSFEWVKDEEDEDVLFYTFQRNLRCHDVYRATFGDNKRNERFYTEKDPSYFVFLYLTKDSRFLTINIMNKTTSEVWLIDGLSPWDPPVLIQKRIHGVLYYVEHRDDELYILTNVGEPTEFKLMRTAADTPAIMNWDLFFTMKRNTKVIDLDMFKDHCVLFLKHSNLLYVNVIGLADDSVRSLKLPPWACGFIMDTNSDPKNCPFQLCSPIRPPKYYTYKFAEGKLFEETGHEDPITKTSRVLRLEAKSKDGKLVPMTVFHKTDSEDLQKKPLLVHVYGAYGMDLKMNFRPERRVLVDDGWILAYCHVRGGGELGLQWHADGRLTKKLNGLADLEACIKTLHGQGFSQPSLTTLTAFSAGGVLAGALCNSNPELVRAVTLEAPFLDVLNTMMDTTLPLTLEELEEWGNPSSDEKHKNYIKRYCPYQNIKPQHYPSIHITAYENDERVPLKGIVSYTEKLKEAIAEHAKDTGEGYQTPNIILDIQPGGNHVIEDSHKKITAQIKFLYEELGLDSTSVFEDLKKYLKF
T cruzi inh – T. cruzi replication inhibition; AID 1885; 300,000 compounds, 1.4% hits; T. cruzi beta-gal in NIH3T3, luminescence, 90 h; inhibition, % (concentration not given with the values);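 active = mean inhibition across valid replicates above about 55%, limit read from the data; inconclusive = mean below that limit but half or more replicates reach it; inactive = mean below it, under half of replicates reach it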;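 note: signal also drops with host cell toxicity which is not excluded here; 0% = plate median of DMSO wells and 100% = zero luminescence signal; higher percent means less beta-gal luminescence so fewer parasites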
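compound dosing = single 50 nL compound addition per well in DMSO | material = NIH/3T3 host cells with β-galactosidase reporter T. cruzi | input = 5,000 host fibroblasts per well | timing = ≥90 h infection period, 3 h prior cell attachment | read-out basis = percent inhibition of parasite-derived β-gal signal | detection = GalScreen β-gal luminescence, detergent lysis, 60 min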
GRIN3A LBD mod – NR3A (human) ligand-binding domain modulation. NR3A LBD differential scanning fluorimetry, Tm shift; 0% = protein alone, 100% = glycine-bound protein. 340,000 compounds, 2.5% hits. Tm shift relative to glycine control, % at 25 µM;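 active = melting temperature shift of at least 10% of the positive control shift, at one fixed dose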
CSC inhib – cancer stem cell inhibition; 300,000 compounds, 1.1% hits; cancer stem cell-like cells viability, luminescence; inhibition, % at 7.5 µM; in the data active = inhibition above about 75%; inconclusive = no clear call, values can overlap the other calls; tested in HMLE shEcad cells
An asterisk follows results filed as active; ? = inconclusive; · = not tested or not shown. Sampled rows, rich in hits. Any-hit rate of the full collection: about 6.7%.

SMILES	Beta apoptosis	CHOP inh	PREPL inhibitor	T cruzi inh	GRIN3A LBD mod	CSC inhib
COc1ccc(C(Nc2ccccn2)c2c(NC(=O)c3ccco3)sc(C)c2C)cc1 (stereo unspecified)	-6.8	13.6	16.4	63.1*	-1.7	19.2
Cc1cc(=O)c(C(=O)O)c(C)n1-c1ccccc1	·	·	·	·	0.4	·
CC(NC(=O)c1ccco1)C(=O)N1CCN(C(c2ccccc2)c2ccccc2)CC1 (stereo unspecified)	-10.0	·	-0.6	-7.4	11.1*	-18.8
CCCN(CC(=O)Nc1ccccc1C)C(=O)CCl	-4.2	-68.5	-6.5	78.3*	-0.4	-2.2
Clc1ccc(Nc2ccc(NCc3ccccc3)nn2)cc1	3.3	12.8	32.8	42.0	23.8*	34.7
N/C(=N\N=C/c1ccc(Br)cc1)N/N=C\c1ccc(Br)cc1	2.3	-4.2	3.4	39.5	28.4*	102.5*
CCOC(=O)[C@@H]1[C@H]2COc3ccccc3[C@H]2N2C(=O)N(c3ccc(OC)cc3)C(=O)[C@]12C	-8.4	·	-111.7	6.8	0.3	-7.0
O=C(NCc1ccccn1)Nc1cc(Cl)cc(Cl)c1	9.6	·	-37.2	3.1	-4.9	7.0
O=C(Nc1cc(C(F)(F)F)ccc1Cl)C(NCc1ccccc1)c1ccccc1 (stereo unspecified)	-0.1	33.3	-6.2	19.9	18.1*	30.9
Cc1ccc(Cn2ncc3c(N4CCOCC4)ncnc32)cc1	-10.2	8.8	4.7	·	2.5	-12.2
CCOCCCNC(=S)NCCNc1nc2c(C)cccc2cc1C#N	·	37.7	5.3	55.4*	-0.7	·
Cc1ccc(NS(=O)(=O)c2ccc3c(c2)C(=O)c2ccccc2C3=O)c(C)c1	1.7	80.4*	-5.5	·	4.1	32.2
C[C@@H]1CC=C[C@H]2[C@H]1C(=O)N(Cc1ccccc1)[C@H]2c1ccc(F)c(Br)c1	·	76.4*	·	51.3	·	·
O=C(O)c1ccccc1-c1ccccc1C(=O)NNc1ccccc1	-2.6	-9.2	-1.7	4.6	14.4*	2.1
Cn1c(=O)[nH]c(=O)c2c1nc(NCCc1ccccc1)n2CC(O)COc1ccccc1 (stereo unspecified)	3.2	33.3	21.7	12.7	-0.2	4.8
CC(C)CNC(=O)c1cc(S(=O)(=O)N2CCOCC2)ccc1N1CCCC1	-3.8	·	0.3	-1.0	0.1	-5.8
Cc1ccc(C)c(N2CCN(C(=O)c3cc(S(=O)(=O)N4CCOCC4)ccc3F)CC2)c1	-7.1	38.6	29.0	12.3	-1.7	-3.9
COc1cccc(C(C(=O)NCc2ccccc2)N(C(=O)c2csnn2)C2CC2)c1 (stereo unspecified)	-0.3	·	4.0	-11.9	1.0	-2.9
Cn1c(NCc2c(O)ccc3ccccc23)nc2ccccc21	-7.5	16.6	-1.1	-4.6	13.8*	2.1
O=C(Nc1ccccc1F)N1CCCC1c1cccnc1 (stereo unspecified)	·	28.8	1.4	18.5	1.4	-7.4
COC(=O)c1cc(NC(=O)Nc2cccc(Cl)c2)ccc1Cl	55.6	94.7*	-11.1	42.1	38.2*	36.5
COc1cccc(C(=O)Nc2ncc3c(n2)CC(c2ccc(OC)cc2OC)CC3=O)c1 (stereo unspecified)	0.2	·	18.1	-47.1	-0.5	·
COCCN(C(=O)Cc1cccs1)C(C(=O)NCc1ccc(OC)cc1)c1ccc(C(C)C)cc1 (stereo unspecified)	1.2	93.9*	4.0	22.2	9.3	8.2
CCCCC(CCC(=O)O)(C(=O)OCC)c1csc(Nc2ccccc2)n1 (stereo unspecified)	-4.2	27.7	0.1	3.1	1.2	14.5
COc1cccc(C2Nc3cc(Cl)c(S(N)(=O)=O)cc3S(=O)(=O)N2)c1 (stereo unspecified)	-1.5	41.6	3.8	-2.7	10.9*	·
SMILES	Beta apoptosis	CHOP inh	PREPL inhibitor	T cruzi inh	GRIN3A LBD mod	CSC inhib
COc1ccc2sc(N(CCCN(C)C)C(=O)c3ccc(S(=O)(=O)N4CCCC4)cc3)nc2c1	·	·	11.1	44.5	0.3	6.9
O=C(/C=C/c1ccc(N2CCC(c3ccccc3)=N2)cc1)c1ccccc1	6.9	-22.3	-21.1	10.8	29.6*	92.4*
CCCN(C(=O)c1cnccn1)c1c(N)n(Cc2ccccc2)c(=O)[nH]c1=O	5.5	·	2.5	·	0.3	·
N#Cc1ccsc1NC(=O)COC(=O)CCCSc1nc2ccccc2s1	-1.4	72.8*	-7.7	-10.4	-3.6	-0.1
O=c1oc2ccccc2cc1-c1cn2cccnc2n1	8.3	22.8	0.7	-22.4	1.1	-5.5
Cc1cc(-c2csc3nc[nH]c(=S)c23)cc(C)c1C	21.9	15.2	9.0	1.1	-9.0	104.5*
Cc1nnc(SCC(=O)N(CCC#N)c2ccc3c(c2)OCCO3)s1	-6.8	·	8.6	·	-1.0	-9.6
Cc1cccc(C)c1NC(=O)CN(C)C(=O)c1cccc(NS(=O)(=O)c2ccccc2)c1	-1.4	·	-0.6	-8.1	0.8	-7.4
Cc1cccc(CS(=O)(=O)c2ncc(Cl)c(C(=O)Nc3c(C)cccc3C)n2)c1	·	·	1.4	-36.5	1.2	·
CC[C@@]1(C(=O)OC)N[C@H](CN(C)C(=O)Nc2ccc(OC)cc2)[C@@H]2C(=O)N(Cc3ccccc3)C(=O)[C@@H]21	-4.6	·	22.6	·	8.7	-4.0
COCCN1C(=O)CS/C1=C(/C#N)C(=O)NCc1ccco1	-0.2	10.7	-9.4	-16.9	0.1	-12.4
CC(C)(C)C(=O)Cn1ncc(N2CCOCC2)c(Cl)c1=O	-5.3	·	8.4	-15.5	0.4	-0.3
Cc1ccc(S(=O)(=O)c2nnn3c2nc(NC2CCN(Cc4ccccc4)CC2)c2ccccc23)cc1C	·	·	-35.8	59.3*	8.2	20.6
CCNC(=S)N(CCc1c(C)[nH]c2ccc(C)cc12)Cc1cccs1	-2.3	62.4	21.8	39.8	0.6	20.6
O=C(NCc1ccco1)c1cccs1	·	76.3*	-1.4	-17.6	-1.7	-6.9
CCOC(=O)/C(=N\Nc1ccc(OC)cc1)c1csc(Nc2ccccc2)n1	6.3	-28.2	21.6	81.2*	1.4	104.2*
NC(=S)N/N=C/c1ccc(-c2cc(Cl)cc(Cl)c2)o1	-2.4	34.1	3.5	59.2*	-0.2	19.9
CC(C)(C)OC(=O)N1CCN(C(=O)c2[nH]cnc2C(=O)Nc2ccc(Cl)cc2)CC1	-10.9	·	25.6	·	-8.3	·
CCn1c(O)c(/C=C2\C=Nc3ccccc32)sc1=Nc1ccc(C)cc1	-11.8	43.9	3.5	18.6	17.9*	5.7
Cc1cc(=O)oc2cc(OCC(=O)N/N=C/c3ccccc3O)ccc12	0.6	·	-29.4	5.4	-17.5	·
Cc1cccc2cc(CN(CCCN(C)C)C(=S)NCCc3ccccc3)c(=O)[nH]c12	4.7	34.4	-23.5	62.0*	0.7	0.7
CC(C)(C)c1ccccc1NC(=O)NC1CCN(Cc2c(F)cccc2Cl)CC1	-5.4	-7.2	-6.9	9.4	-2.1	5.8
CC1CCCCN1C(=O)C1COc2ccccc2O1 (stereo unspecified)	·	·	-0.2	-1.8	-1.8	-7.8
O=C1c2ccccc2C(=O)c2c(NCCCN(CCO)CCO)cccc21	·	-2.6	·	?	0.6	·
